Results: ChEMBL document CHEMBL4814057, “4-4-(Anilinomethyl)-3-[4-(trifluoromethyl)phenyl]-1H-pyrazol-1-ylbenzoic acid derivatives as potent anti-gram-positive bacterial agents” (Eur J Med Chem, 2021)
Converted amounts (≈) assume the structure as drawn. The source made the active and inactive calls. The calls are words filed in the database; no cut-off is given here.

Legend:
[1] = tested on: Staphylococcus epidermidis; experiment: Antimicrobial activity against methicillin-resistant Staphylococcus epidermidis ATCC 700296 assessed as bacterial growth inhibitions by CLSI protocol based microdilution method; assay type: functional
Staphylococcus aureus [2] = experiment: Antibacterial activity against methicillin resistant Staphylococcus aureus ATCC 700699 persisters assessed as reduction in viability at 8 times MIC measured within 4 hrs by colony counting method; assay type: functional; conditions: time hrs <=4
How it was run: (§1)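 Stationary-phase S. aureus from overnight CAMHB culture (35 °C, 200 rpm), washed thrice in PBS, diluted to ~5 × 10^8 CFU/ml. Incubated with antibiotic at 35 °C, 200 rpm. Aliquots taken at set times, washed, serially diluted in PBS, drop-plated (6 × 6) on TSA with 5% sheep blood. Colonies counted after 18–20 h at 35 °C. Triplicates.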

Staphylococcus aureus [3] = experiment: Antibiofilm activity against Staphylococcus aureus ATCC 25923 assessed as destruction of biofilm formation at 2 times MIC after 24 hrs by crystal violet staining based assay relative to control; assay type: functional
How it was run: (§2)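 Overnight culture brought to 0.5 McFarland in PBS, diluted 1:100 in CAMHB with 1% glucose. Inhibition: cells plus compound (in DMSO) at 2x, 1x, 0.5xMIC, 24 h at 35 °C, triplicate. Destruction: 24 h biofilm grown without drug, washed, fresh medium with compound, further 24 h. Then washed, dried, 0.1% crystal violet, solubilized in 33% acetic acid, OD 620 nm. Controls are DMSO-only and broth-only wells.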

Enterococcus faecalis [4] = experiment: Antibiofilm activity against Enterococcus faecalis ATCC 29212 assessed as inhibition of biofilm formation at 0.5 times MIC after 24 hrs by crystal violet staining based assay relative to control; assay type: functional; how it was run: as §2
Enterococcus faecalis [5] = experiment: Antimicrobial activity against vancomycin-susceptible Enterococcus faecalis ATCC 29212 assessed as bacterial growth inhibitions by CLSI protocol based microdilution method
Staphylococcus aureus [6] = experiment: Antibiofilm activity against Staphylococcus aureus ATCC 25923 assessed as destruction of biofilm formation at 1 times MIC after 24 hrs by crystal violet staining based assay relative to control; assay type: functional; how it was run: as §2
Staphylococcus aureus [7] = experiment: Antibacterial activity against methicillin resistant Staphylococcus aureus ATCC 700699 persisters assessed as reduction in viability at 16 times MIC by colony counting method; assay type: functional, organism-based; how it was run: as §1
Enterococcus faecium = experiment: Antimicrobial activity against vancomycin-resistant Enterococcus faecium ATCC 700221 assessed as bacterial growth inhibitions by CLSI protocol based microdilution method; assay type: functional
Staphylococcus aureus [8] = experiment: Antimicrobial activity against methicillin-resistant Staphylococcus aureus ATCC 33592 assessed as bacterial growth inhibitions by CLSI protocol based microdilution method; assay type: functional
Staphylococcus aureus [9] = experiment: Antibacterial activity against methicillin resistant Staphylococcus aureus ATCC 700699 persisters assessed as reduction in viability at 4 times MIC measured within 4 hrs by colony counting method; assay type: functional; conditions: time hrs <=4; how it was run: as §1
Staphylococcus aureus [10] = experiment: Antibacterial activity against vancomycin-intermediate susceptible Staphylococcus aureus ATCC 25923 assessed as bacterial growth inhibition by measuring fold increase in MIC between 14 passages by broth dilution method; assay type: functional
Staphylococcus aureus [11] = experiment: Antimicrobial activity against methicillin-resistant Staphylococcus aureus ATCC 33591 assessed as bacterial growth inhibitions by CLSI protocol based microdilution method; assay type: functional
[12] = Selectivity index, ratio of IC50 for cytotoxicity against human HEK-293T cells to MIC of antimicrobial activity against methicillin-resistant Staphylococcus aureus ATCC 700699; assay type: toxicity, cell-based; conditions: read-out: Selectivity Index
How it was run: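 Ratio of HEK293 IC50 to MIC. HEK293 cells (4000/well, EMEM with 10% FBS, 37 °C, 5% CO2) treated 24 h with a concentration range in DMSO. Resazurin added for 4 h, fluorescence read at ex 560/em 590 nm. IC50 fitted.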

Staphylococcus aureus [13] = experiment: Antimicrobial activity against methicillin-resistant Staphylococcus aureus ATCC 700699 assessed as bacterial growth inhibitions by CLSI protocol based microdilution method; assay type: functional
Staphylococcus aureus [14] = experiment: Antibacterial activity against vancomycin-intermediate susceptible Staphylococcus aureus ATCC 25923 assessed as bacterial growth inhibition by measuring fold increase in MIC between 8 passages by broth dilution method; assay type: functional
Staphylococcus aureus [15] = experiment: Bactericidal activity against Staphylococcus aureus ATCC 700699 assessed as reduction bacterial growth at 4X MIC measured after 6 hrs by time-kill kinetic assay; assay type: functional, organism-based
How it was run: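 Log-phase culture diluted to ~5 × 10^6 CFU/ml in warm CAMHB, exposed at 4xMIC, 35 °C. 20 µl samples every 2 h, 10-fold dilutions to 10^-5, 6 × 6 drop plating. CFU/ml counted after 18–24 h at 35 °C; triplicate.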

Bacillus subtilis = experiment: Antimicrobial activity against Bacillus subtilis ATCC 6623 assessed as bacterial growth inhibitions by CLSI protocol based microdilution method; assay type: functional
How it was run: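 Broth microdilution starting at 50 µg/ml with 2-fold serial dilutions; run in triplicate.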

Staphylococcus aureus [16] = experiment: Antibiofilm activity against Staphylococcus aureus ATCC 25923 assessed as inhibition of biofilm formation at 2 times MIC after 24 hrs by crystal violet staining based assay relative to control; assay type: functional; set-up: scale not given: the % may be the effect or the level left; how it was run: as §2
Staphylococcus aureus [17] = experiment: Antimicrobial activity against antibiotic-resistant Staphylococcus aureus BM-2312 assessed as bacterial growth inhibitions by CLSI protocol based microdilution method; assay type: functional
Enterococcus faecalis [18] = experiment: Antibiofilm activity against Enterococcus faecalis ATCC 29212 assessed as inhibition of biofilm formation at 1 times MIC after 24 hrs by crystal violet staining based assay relative to control; assay type: functional; how it was run: as §2
Enterococcus faecalis [19] = experiment: Antibacterial activity against vancomycin-intermediate Enterococcus faecalis ATCC 29212 assessed as bacterial growth inhibition by measuring fold increase in MIC after14 passages by broth dilution method; assay type: functional, organism-based
Staphylococcus aureus [20] = experiment: Antibacterial activity against methicillin resistant Staphylococcus aureus ATCC 700699 persisters assessed as reduction in viability at 2 times MIC measured within 4 hrs by colony counting method; assay type: functional; conditions: time hrs <=4; how it was run: as §1
Staphylococcus aureus [21] = experiment: Antibiofilm activity against Staphylococcus aureus ATCC 25923 assessed as inhibition of biofilm formation at 0.5 times MIC after 24 hrs by crystal violet staining based assay relative to control; assay type: functional, organism-based; how it was run: as §2
Staphylococcus aureus [22] = experiment: Antimicrobial activity against methicillin-susceptible Staphylococcus aureus ATCC 25923 assessed as bacterial growth inhibitions by CLSI protocol based microdilution method; assay type: functional
Staphylococcus aureus [23] = experiment: Antibiofilm activity against Staphylococcus aureus ATCC 25923 assessed as destruction of biofilm formation at 0.5 times MIC after 24 hrs by crystal violet staining based assay relative to control; assay type: functional, organism-based; how it was run: as §2
Staphylococcus aureus [24] = experiment: Inhibition of protein synthesis in Staphylococcus aureus ATCC 29213 at 8 times MIC measured by liquid scintillation counter; assay type: functional
Enterococcus faecalis [25] = experiment: Antibiofilm activity against Enterococcus faecalis ATCC 29212 assessed as inhibition of biofilm formation at 2 times MIC after 24 hrs by crystal violet staining based assay relative to control; assay type: functional; set-up: scale not given: the % may be the effect or the level left; how it was run: as §2

For `O=C(O)c1ccc(-n2cc(CNc3cc(Cl)c(F)c(Cl)c3)c(-c3ccc(C(F)(F)F)cc3)n2)cc1`, which MIC [1] is on record?
The MIC was 0.78 mg/L (≈ 1.49 µM).

And the Activity (Staphylococcus aureus [2])?
Its Activity is 1 log10CFU/ml.

What about the Activity (Staphylococcus aureus [3]) of the same molecule?
Its Activity is 70%.

What about the Activity (Enterococcus faecalis [4]) of the same molecule?
Its Activity is “inactive”.

What about the MIC (Enterococcus faecalis [5]) of the same molecule?
The MIC was 1.56 mg/L (≈ 2.98 µM).

And the Activity (Staphylococcus aureus [6])?
The Activity was 55%.

And the Activity (Staphylococcus aureus [7])?
The Activity was “Active”.

What about the MIC (Enterococcus faecium) of the same molecule?
The MIC was 0.78 mg/L (≈ 1.49 µM).

And the MIC (Staphylococcus aureus [8])?
The MIC was 0.78 mg/L (≈ 1.49 µM).

And the Activity (Staphylococcus aureus [9])?
The Activity was 1 log10CFU/ml.

What about the “fold change (FC)” value (Staphylococcus aureus [10]) of the same molecule?
The value was 2.

And the MIC (Staphylococcus aureus [11])?
The MIC was 0.78 mg/L (≈ 1.49 µM).

And the selectivity ratio [12]?
The selectivity ratio was 33.

What about the MIC (Staphylococcus aureus [13]) of the same molecule?
The MIC was 0.78 mg/L (≈ 1.49 µM).

And the “fold change (FC)” value (Staphylococcus aureus [14])?
Its value is 2.

And the Activity (Staphylococcus aureus [15])?
The Activity was “Active”.

What about the MIC (Bacillus subtilis) of the same molecule?
Its MIC is 0.78 mg/L (≈ 1.49 µM).

And the Activity (Staphylococcus aureus [16])?
Its Activity is greater than 85%.

What about the MIC (Staphylococcus aureus [17]) of the same molecule?
The MIC was 0.78 mg/L (≈ 1.49 µM).

And the Activity (Enterococcus faecalis [18])?
Its Activity is “inactive”.

And the Activity (Enterococcus faecalis [19])?
The Activity was “inactive”.

What about the Activity (Staphylococcus aureus [20]) of the same molecule?
The Activity was 1 log10CFU/ml.

What about the Activity (Staphylococcus aureus [21]) of the same molecule?
The Activity was “inactive”.

And the MIC (Staphylococcus aureus [22])?
The MIC was 0.78 mg/L (≈ 1.49 µM).

What about the Activity (Staphylococcus aureus [23]) of the same molecule?
The Activity was “inactive”.

For `CC(=O)NC[C@H]1CN(c2ccc(N3CCOCC3)c(F)c2)C(=O)O1`, which inhibition (Staphylococcus aureus [24]) is on record?
The inhibition was 70.7%.

With `O=C(O)c1ccc(-n2cc(CNc3cc(Cl)c(F)c(Cl)c3F)c(-c3ccc(C(F)(F)F)cc3)n2)cc1` as the molecule, how does the MIC [1] read?
Its MIC is 0.78 mg/L (≈ 1.44 µM).

And the Activity (Enterococcus faecalis [25])?
Its Activity is 80%.

What about the MIC (Enterococcus faecalis [5]) of the same molecule?
Its MIC is 0.78 mg/L (≈ 1.44 µM).

And the MIC (Enterococcus faecium)?
The MIC was 0.78 mg/L (≈ 1.44 µM).

What about the MIC (Staphylococcus aureus [8]) of the same molecule?
The MIC was 0.78 mg/L (≈ 1.44 µM).

And the MIC (Staphylococcus aureus [11])?
Its MIC is 0.78 mg/L (≈ 1.44 µM).

What about the MIC (Staphylococcus aureus [13]) of the same molecule?
Its MIC is 0.78 mg/L (≈ 1.44 µM).

What about the MIC (Bacillus subtilis) of the same molecule?
The MIC was 0.78 mg/L (≈ 1.44 µM).

And the MIC (Staphylococcus aureus [17])?
The MIC was 0.78 mg/L (≈ 1.44 µM).

What about the MIC (Staphylococcus aureus [22]) of the same molecule?
The MIC was 0.78 mg/L (≈ 1.44 µM).
